VIM-2 inh = inhibitors of Pseudomonas aeruginosa VIM-2 metallo-beta-lactamase. purified VIM-2, nitrocefin hydrolysis, epi-absorbance fluorescence. inhibition, % at 5.6 µM. actives 0.89% (n = 290,000);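 active = inhibition above the mean of all tested compounds plus 3 SD, cutoff set per screening run, cut at about 7.5% in these data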;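 note: red hydrolysis product quenches plate fluorescence so inhibitors raise well fluorescence; 0% = enzyme with DMSO and 100% = DMSO without enzyme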
NadD inh = inhibitors of Staphylococcus aureus NadD; inhibition, % at 20 µM; purified NadD enzyme, colorimetric absorbance read-out; actives 0.78% (n = 360,000); in the data active = inhibition above about 26%
core dimer inh = blocks dimerization of HCV core protein | TR-FRET GST/Flag-core106 dimerization, 1536-well | inhibition, % at 5 µM | actives 0.33% (n = 300,000) | AID 1899;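 active = inhibition above the mean of all tested compounds plus 3 SD, set per screening campaign, cut at about 45% in these data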
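assay system = GST-tagged and Flag-tagged HCV core protein residues 1-106 | controls = unlabelled core106 and no-GST-core106 wells | incubation = compound-protein-antibody incubation 4 h at 22.5 °C | probe or stimulus = Eu donor and XL665 acceptor anti-tag antibodies | read-out = % inhibition based on acceptor/donor emission ratio | signal = TR-FRET 671 and 617 nm emission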
IMP-1 inh = inhibitors of Pseudomonas aeruginosa IMP-1 metallo-beta-lactamase. actives 0.45% (n = 290,000). purified IMP-1, nitrocefin hydrolysis, epi-absorbance fluorescence. inhibition, % at 5.6 µM. AID 1556;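 active = inhibition above the mean plus 3 SD of all compounds in the same screening run, cut at about 4.5% in these data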;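 note: 0% = IMP-1 with DMSO and 100% = DMSO wells lacking enzyme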
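Assay system: purified IMP-1; Quantity: IMP-1 0.2 nM before substrate addition; Medium: HEPES buffer pH 7.1 with ZnSO4 and Brij 35; Incubation: 15 min enzyme–compound preincubation, then 25 min nitrocefin reaction, 25 °C; Signal: fluorescence quenching readout, ex 480/em 530 nm; Controls: DMSO with and without IMP-1; Repeats: singlicate testing.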
NadD conf = NadD (S. aureus) inhibition, single concentration confirmation. shares compounds with NadD inh. inhibition, % at 20 µM. AID 624309. purified S. aureus NadD, colorimetric enzyme assay. actives 13% (n = 2,000); in the data active = inhibition mostly above about 42%, no sharp cut-off; inactive = mostly below about 42%
The depositor's hits bear a star; · = not tested or not shown. Hits are enriched below; roughly 1.9% of the tested compounds scored in any of these assays.

SMILES | VIM-2 inh | NadD inh | core dimer inh | IMP-1 inh | NadD conf
COc1cc(C#Cc2c(-c3cncn3C)n(C)c3ccc(-c4ccc(OC)c(OC)c4)cc23)cc(OC)c1 | · | 38* | · | · | 24
Cc1cc(Nc2ccccc2F)n2nc(C)nc2n1 | 3 | 1 | 2 | -2 | ·
Cc1ccc(/C=C2\C(=O)NC(=O)N2C)o1 | -2 | -8 | -20 | -3 | ·
COc1ccccc1NC(=O)C1CC(O)CN1C(=O)Oc1ccccc1 (stereo not drawn) | -3 | 4 | -19 | -3 | ·
O=C(N/N=C/c1ccc2c(c1)OCO2)c1sc2cccc(Cl)c2c1Cl | -2 | 30* | 26 | -3 | 7
O=C(O)c1cc(O)c2c(c1)[C@@H]([C@H]1c3cc(C(=O)O)cc(O)c3C(=O)c3c(O[C@@H]4O[C@H](CO)[C@@H](O)[C@H](O)[C@H]4O)cccc31)c1cccc(OC3O[C@H](CO)[C@@H](O)[C@H](O)[C@H]3O)c1C2=O (stereo partly drawn) | · | 30 | -14 | · | ·
O=C(N/N=C/c1ccccn1)c1cc(-c2ccc(Br)cc2)nc2ccccc12 | -2 | 32* | 8 | -2 | 6
O=C(Nc1nc(-c2ccco2)c(-c2ccco2)s1)c1ccc(F)cc1F | · | 41* | · | · | 13
O=C(NCc1ccco1)C(c1ccc(F)cc1)N(C(=O)Cc1cccs1)c1cccnc1 (stereo not drawn) | 1 | 1 | 1 | -3 | ·
CCC(=O)Nc1ccc(N2CCN(Cc3ccccc3)CC2)cc1 | 0 | 8 | -6 | -1 | ·
O=c1onc(-c2ccccc2)n1Cc1ccc([N+](=O)[O-])cc1 | · | -5 | · | · | ·
CCOc1ccc(/C=C/C2=Cc3c(sc(NC(=O)CSc4n[nH]c(N)n4)c3C#N)C(C)(C)C2)cc1 | -3 | 58* | 72* | -3 | 26
Cc1ccc(N2C(=O)C3N=NN(CC(=O)N4N=C(c5ccccc5)CC4c4ccccc4)C3C2=O)cc1 (stereo not drawn) | -3 | 43* | 25 | 0 | 31
Cc1cccc(OCC(=O)Nc2ccc3c(c2)C(=O)NC3=O)c1 | -2 | -8 | 0 | -3 | ·
Cc1c(C(=O)NNC(=O)c2ccccc2O)oc2ccc(Br)cc12 | · | 30* | 22 | · | 56*
CCOC(=O)Nc1ccc2c(CN3CCN(S(=O)(=O)c4ccc(C(C)C)cc4)CC3)cc(=O)oc2c1 | · | 50* | · | · | 6
CCCCN(CC)CCNC(=S)Nc1ccc2nc(N3CCN(C)CC3)cc(C)c2c1 | 1 | -6 | -6 | 0 | ·
CN(CCC#N)C(=O)COC(=O)c1c2c(nc3ccccc13)/C(=C\c1ccco1)CC2 | · | 42* | · | · | 58*
O=C(Nc1ccc(-c2nc3ccccc3o2)c(O)c1)c1cc(-n2cnnc2)ccc1Cl | -4 | 30* | 27 | -2 | 12
OCC[C@H]1C[C@@H](O)[C@H](O)[C@]2(OCCc3ccccc32)O1 | · | -3 | -14 | · | ·
COc1cccc2c1Oc1ncccc1N(C(=O)CCC(=O)NCc1ccc(C)cc1)C2 | -1 | -4 | 0 | -4 | ·
COc1ccc2c(c1)c(=O)oc1cc(OCC(=O)N3CCC(C)CC3)ccc12 | 0 | 17 | 6 | -4 | ·
Cc1cccc(NC(=O)CCc2nc3sc4c(c3c(=O)[nH]2)CCCC4)c1 | · | -1 | -3 | · | ·
Cn1c(SCC(=O)NCc2ccco2)nnc1-c1ccccc1 | -1 | -3 | -11 | -1 | ·
Cc1cccc(C2(c3cccc(C)c3)CC2C(=O)Nc2ccc([N+](=O)[O-])cc2O)c1 (stereo not drawn) | -5 | 30* | 18 | -5 | 50*
SMILES | VIM-2 inh | NadD inh | core dimer inh | IMP-1 inh | NadD conf
Cc1ccc(Nc2nnc(SCC(=O)Nc3ncc(S(=O)(=O)c4ccc([N+](=O)[O-])cc4)s3)s2)cc1 | 0 | 45* | 11 | -2 | 8
CC(C)C[C@@H](CN1CCC[C@H]1CN1C(=O)C(=O)NC[C@@H]1Cc1ccccc1)N1C[C@H](Cc2ccccc2)N(CC2CCCCCC2)C(=O)C1=O | · | 40* | · | · | 25
COc1cccc(/C=N/NC(=S)Nc2cccc(S(=O)(=O)N(C)C)c2)c1 | 4 | -3 | 7 | -2 | ·
CC1(C(=O)NC2CCCCCC2)CCN1C(=O)C1(c2ccccc2)CC1 (stereo not drawn) | · | 0 | · | · | ·
CC(CCC(=O)NN)C1CCC2C3CCC4CC(O)CCC4(C)C3CCC12C (stereo not drawn) | · | 38* | · | · | 6
O=C(O)CC(NC(=O)c1ccncc1)c1ccccc1 (stereo not drawn) | -2 | -7 | 0 | -2 | ·
O=C1ON=C(c2cccc([N+](=O)[O-])c2)/C1=C/c1ccc(O)cc1 | 1 | 15 | -8 | -1 | ·
COc1cc2nc(N(CCCN(C)C)C(=O)c3ccc(S(=O)(=O)N4CCc5ccccc54)cc3)sc2cc1OC | · | 34* | 4 | · | 21
CCOC(=O)c1sc(NC(=O)c2cc(-c3ccc(C)cc3)nc3ccccc23)c(C#N)c1C | -4 | 42* | 6 | -3 | 11
O=C(NCc1ccco1)C12CN(Cc3ccccc3)CC1C(c1cccc([N+](=O)[O-])c1)=NO2 (stereo not drawn) | -1 | 36* | 12 | -3 | 12
O=S(=O)(c1ccc(NC(=S)N/N=C/c2c3ccccc3cc3ccccc23)cc1)N1CCOCC1 | 0 | 34* | 56* | -2 | 28
COc1ccccc1-c1cc2nc(-c3ccccc3)cc(N3CCN(C(=O)c4ccoc4)CC3)n2n1 | · | 47* | · | · | 32
COc1ccc(S(=O)(=O)N/N=c2\oc3c(OC)cccc3cc2S(=O)(=O)c2ccc(C)cc2)cc1OC | -1 | 12 | 8 | -2 | ·
O=C(CN1CCCC1)N/N=C/c1c(O)ccc2ccccc12 | -3 | 11 | -1 | -2 | ·
O=C1NC[C@H](CCCCN2C[C@H](Cc3ccccc3)N(CCC3CCCCC3)C(=O)C2=O)N(CC2CCCCC2)C1=O | · | 15 | · | · | ·
COc1ccc(N=C2C(=Nc3ccc(OC)cc3)N(c3ccc(OC)cc3)C(=S)N2c2ccccc2)cc1 | -3 | 30* | 14 | 0 | 3
CC(C)C[C@H]1CNC(=S)N1C[C@H]1CCCN1C[C@H](Cc1ccccc1)N1C[C@H](Cc2ccc(O)cc2)N(CC2CCCCCC2)C1=S | · | 42* | · | · | -12
COC(=O)c1ccc(N2CCOCC2)c(NC(=O)c2ccco2)c1 | 0 | -6 | -2 | -3 | ·
COCCN1C(=O)C(=O)/C(=C(/O)c2ccc(C)cc2)C1c1ccccn1 (stereo not drawn) | 0 | 0 | 2 | -2 | ·
O=C(NCc1ccco1)c1cccc2c1C(=O)c1ccc(/C=C/c3ccccc3)cc1S2(=O)=O | · | 48* | · | · | 46*
COc1ccc(S(=O)(=O)N2CCCCC2)cc1NC(=O)CCCNC(=O)c1ccc(Cl)cc1 | · | 3 | · | · | ·
Cc1ccc(OCC(=O)Nc2nnc(S(=O)(=O)N3CCC(C)CC3)s2)cc1 | -4 | 26* | 36 | -3 | 10
